# In ChEMBL document CHEMBL4330086, “Synthesis, in silico experiments and biological evaluation of 1,3,4-trisubstituted pyrazole derivatives as antimalarial agents” (Eur J Med Chem, 2019):
# Calls of active or inactive are those of the source. No cut-off for these calls is given here.
# Assays:
# Plasmodium berghei [1] = assay: Anti-plasmodial activity against Plasmodium berghei ANKA infected in mouse assessed as increase in mean survival time at 0.048 mmol/kg/day, po administered as single dose at 24 hrs time interval from day 1 to day 3 and measured 96 hrs post infection; type: functional, organism-based
# In short: (§1)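 Swiss albino mice, five per group, were infected i.v. on day 0 with 0.2 ml of 2 x 10^7 P. berghei ANKA parasitized erythrocytes. Oral dosing at 0.048 mmol/kg/day began 2 h later and repeated daily on days 1-3. The vehicle was 7% Tween and 3% ethanol in water. Giemsa smears were read on day 4 (5 fields of ~100 RBC). Suppression was taken against vehicle controls, and survival was tracked per mouse.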
# Plasmodium falciparum [2] = assay: Anti-plasmodial activity against chloroquine resistant Plasmodium falciparum RKL9 infected in human erythrocytes after 24 hrs by Giemsa staining-based method; type: functional, organism-based; conditions: RKL9, 24 h
# In short: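 Chloroquine-resistant RKL9 kept in continuous culture (Trager-Jensen). Parasitaemia adjusted to 1-1.5% with fresh human B(+) RBC in RPMI 1640 with 10% AB(+) serum. Two-fold serial dilutions from ethanol stock, duplicate wells, 37°C for 24 h. Giemsa smears scored as schizonts per 100 asexual parasites. Schizont maturation inhibition = 1 − Nt/Nc x 100; IC50 derived.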
# Erythrocyte [3] = assay: Antiinflammatory activity in RBC (unknown origin) at 20 ug/ml relative to control
# Erythrocyte [4] = assay: Antiinflammatory activity in RBC (unknown origin); type: functional
# [5] = Acute toxicity in mouse assessed as mouse death at 150 mg/kg, po after 3 days; type: organism-based; conditions: in vivo, 72 h
# In short: (§2)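 Male mice, 25-30 g, six per group, fasted overnight and weighed before dosing. Compounds given as suspensions in aqueous 1% gum acacia. Five dose groups per compound. Toxicity signs, body-weight change and deaths recorded over 3 days after administration.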
# Plasmodium falciparum [6] = assay: Potency index, ratio of chloroquine phosphate IC50 to compound IC50 for anti-plasmodial activity against chloroquine resistant Plasmodium falciparum RKL9 infected in human erythrocytes; type: functional
# [7] = Acute toxicity in mouse assessed as effect on body weight at 150 mg/kg, po after 3 days; type: organism-based; conditions: in vivo, 72 h; in short: as §2
# Erythrocyte [8] = assay: Antihemolytic activity in RBC (unknown origin) at 20 ug/ml relative to control
# PBMC [9] = assay: Cytotoxicity against human PBMC assessed as reduction in cell viability at 100 ug/ml after 30 mins by Neutral red dye-based phase-contrast inverted microscopic analysis relative to control; conditions: 0.5 h
# In short: (§3)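 PBMC were isolated from a healthy donor by Ficoll-Hypaque density-gradient centrifugation and exposed to a range of test concentrations. Viability was scored by neutral red uptake, with retained dye taken as proportional to viable cells with intact membranes.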
# Erythrocyte [10] = assay: Antiinflammatory activity in RBC (unknown origin) at 40 ug/ml relative to control
# [11] = Acute toxicity in mouse up to 150 mg/kg, po after 3 days; type: organism-based; conditions: in vivo, 72 h; in short: as §2
# Erythrocyte [12] = assay: Antihemolytic activity in RBC (unknown origin) at 40 ug/ml relative to control
# PBMC [13] = assay: Cytotoxicity against human PBMC assessed as reduction in cell viability at 6.25 ug/ml after 30 mins by Neutral red dye-based phase-contrast inverted microscopic analysis relative to control; conditions: 0.5 h; in short: as §3
# PBMC [14] = assay: Cytotoxicity against human PBMC assessed as reduction in cell viability after 30 mins by Neutral red dye-based phase-contrast inverted microscopic analysis; conditions: 0.5 h; in short: as §3
# Erythrocyte [15] = assay: Antihemolytic activity in RBC (unknown origin); type: functional
# Erythrocyte [16] = assay: Antihemolytic activity in RBC (unknown origin) relative to control
# Erythrocyte [17] = assay: Antiinflammatory activity in RBC (unknown origin) relative to control
# [18] = Selectivity ratio of IC50 for human PBMC to IC50 for chloroquine resistant Plasmodium falciparum RKL9; type: toxicity; conditions: read-out: Ratio IC50
# PBMC [19] = assay: Cytotoxicity against human PBMC assessed as reduction in cell viability at 25 ug/ml after 30 mins by Neutral red dye-based phase-contrast inverted microscopic analysis relative to control; conditions: 0.5 h; in short: as §3
# Plasmodium berghei [20] = assay: Anti-plasmodial activity against Plasmodium berghei ANKA infected in mouse assessed as suppression in blood parasitemia level at 0.048 mmol/kg/day, po administered as single dose at 24 hrs time interval from day 1 to day 3 and measured 96 hrs post infection by Giemsa staining based microscopic method relative to control; type: functional; in short: as §1
# Plasmodium berghei [21] = assay: Anti-plasmodial activity against Plasmodium berghei ANKA infected in mouse assessed as mean survival time at 0.048 mmol/kg/day, po administered as single dose at 24 hrs time interval from day 1 to day 3 and measured 96 hrs post infection (reference value: 4.33 +/- 0.7 day); type: functional
# [22] = Selectivity ratio of IC50 for antihemolytic activity in RBC (unknown origin) to IC50 for chloroquine resistant Plasmodium falciparum RKL9; type: functional
# [23] = Selectivity ratio of IC50 for antiinflammatory activity in RBC (unknown origin) to IC50 for chloroquine resistant Plasmodium falciparum RKL9; type: functional
compound,measurement,setting,value
COc1ccc(-c2nn(-c3ccccc3)cc2C(=O)N/N=C/c2cccc(O)c2)cc1,Activity,Plasmodium berghei [1],Active
same,IC50,Plasmodium falciparum [2],14.2 nM
same,Activity,Erythrocyte [3],54.31%
same,Activity,Erythrocyte [4],49.03%
same,Activity,[5],Non-Toxic
same,Ratio IC50,Plasmodium falciparum [6],13
same,Activity,[7],Non-Toxic
same,Activity,Erythrocyte [8],40%
same,Activity,PBMC [9],12.78%
same,Activity,Erythrocyte [10],59.58%
same,Activity,[11],Non-Toxic
same,Activity,Erythrocyte [12],44%
same,Activity,PBMC [13],-19.18%
same,IC50,PBMC [14],1000 µM
same,Activity,Erythrocyte [15],32%
same,IC50,Erythrocyte [16],133 µM
same,IC50,Erythrocyte [17],16 µM
same,selectivity ratio,[18],70000
same,Activity,PBMC [19],54.42%
same,Activity,Plasmodium berghei [20],97.7%
C=CCNC(=S)NNC(=O)c1cn(-c2ccccc2)nc1-c1ccc(OC)cc1,MST,Plasmodium berghei [21],6.66 days
same,Activity,Plasmodium berghei [20],70.11%
C=CCn1c(-c2cn(-c3ccccc3)nc2-c2ccc(OC)cc2)n[nH]c1=S,MST,Plasmodium berghei [21],5.5 days
same,Activity,Plasmodium berghei [20],63.21%
COc1ccc(-c2nn(-c3ccccc3)cc2C(=O)N/N=C/c2ccc(F)cc2)cc1,MST,Plasmodium berghei [21],10.5 days
same,Activity,Plasmodium berghei [20],67.81%
COc1ccc(-c2nn(-c3ccccc3)cc2C(=O)N/N=C/c2ccncc2)cc1,MST,Plasmodium berghei [21],8.83 days
same,Activity,Plasmodium berghei [20],79.31%
COc1ccc(-c2nn(-c3ccccc3)cc2C(=O)N/N=C/c2ccccc2)cc1,MST,Plasmodium berghei [21],9.33 days
same,Activity,Plasmodium berghei [20],85.05%
C=CCn1c(-c2ccc(Br)cc2)cs/c1=N/NC(=O)c1cn(-c2ccccc2)nc1-c1ccc(OC)cc1,Activity,Plasmodium berghei [1],Active
same,IC50,Plasmodium falciparum [2],31.9 nM
same,Activity,Erythrocyte [3],57.79%
same,Activity,Erythrocyte [4],35.23%
same,Activity,[5],Non-Toxic
same,Activity,[7],Non-Toxic
same,Activity,Erythrocyte [8],59%
same,Activity,PBMC [9],39.93%
same,Activity,Erythrocyte [10],80.34%
same,Activity,[11],Non-Toxic
same,Activity,Erythrocyte [12],68%
same,Activity,PBMC [13],8.46%
same,IC50,PBMC [14],222 µM
same,Activity,Erythrocyte [15],16%
same,IC50,Erythrocyte [16],79.5 µM
same,IC50,Erythrocyte [17],13.7 µM
same,Activity,PBMC [19],16.05%
same,Activity,Plasmodium berghei [20],90.8%
C=CCn1c(-c2ccccc2)cs/c1=N/NC(=O)c1cn(-c2ccccc2)nc1-c1ccc(OC)cc1,MST,Plasmodium berghei [21],7.33 days
same,Activity,Plasmodium berghei [20],71.26%
COc1ccc(-c2nn(-c3ccccc3)cc2C(=O)NNC(=S)Nc2ccccc2)cc1,MST,Plasmodium berghei [21],6.66 days
same,Activity,Plasmodium berghei [20],73.56%
COc1ccc(-c2nn(-c3ccccc3)cc2C(=O)N/N=c2/scc(-c3ccc(Br)cc3)n2-c2ccccc2)cc1,MST,Plasmodium berghei [21],11.66 days
same,Activity,Plasmodium berghei [20],81.6%
COc1ccc(-c2nn(-c3ccccc3)cc2C(=O)N/N=C2/SCC(=O)N2c2ccccc2)cc1,MST,Plasmodium berghei [21],12.83 days
same,Activity,Plasmodium berghei [20],82.75%
COc1ccc(-c2nn(-c3ccccc3)cc2C(=O)NNC(C)=O)cc1,MST,Plasmodium berghei [21],6.66 days
same,Activity,Plasmodium berghei [20],63.21%
CCc1nc(N)nc(N)c1-c1ccc(Cl)cc1 [PYRIMETHAMINE],Activity,Plasmodium berghei [1],Active
same,IC50,Plasmodium falciparum [2],12.5 nM
same,Activity,Plasmodium berghei [20],100%
COc1ccc(-c2nn(-c3ccccc3)cc2C(=O)N/N=C/c2cccs2)cc1,MST,Plasmodium berghei [21],11.5 days
same,Activity,Plasmodium berghei [20],86.2%
COc1ccc(-c2nn(-c3ccccc3)cc2C(=O)NNC=O)cc1,MST,Plasmodium berghei [21],6.66 days
same,Activity,Plasmodium berghei [20],70.11%
COc1ccc(-c2nn(-c3ccccc3)cc2C(=O)N/N=C/c2cc(OC)c(OC)c(OC)c2)cc1,Activity,Plasmodium berghei [1],Active
same,IC50,Plasmodium falciparum [2],39.8 nM
same,Activity,Erythrocyte [3],17.52%
same,Ratio IC50,[22],1700
same,Activity,Erythrocyte [4],29.69%
same,Activity,[5],Non-Toxic
same,Activity,[7],Non-Toxic
same,Activity,Erythrocyte [8],85%
same,Activity,PBMC [9],77.93%
same,Activity,Erythrocyte [10],5.34%
same,Activity,[11],Non-Toxic
same,Activity,Erythrocyte [12],97.8%
same,Activity,PBMC [13],43%
same,IC50,PBMC [14],31.2 µM
same,Activity,Erythrocyte [15],41%
same,IC50,Erythrocyte [16],121 µM
same,IC50,Erythrocyte [17],52.5 µM
same,selectivity ratio,[18],783
same,Activity,PBMC [19],60%
same,Activity,Plasmodium berghei [20],93.1%
C=CCN1C(=O)CS/C1=N/NC(=O)c1cn(-c2ccccc2)nc1-c1ccc(OC)cc1,MST,Plasmodium berghei [21],11.33 days
same,Activity,Plasmodium berghei [20],79.31%
COc1ccc(-c2nn(-c3ccccc3)cc2-c2n[nH]c(=S)n2-c2ccccc2)cc1,MST,Plasmodium berghei [21],7.66 days
same,Activity,Plasmodium berghei [20],73.56%
COc1ccc(-c2nn(-c3ccccc3)cc2C(=O)N/N=c2/scc(-c3ccccc3)n2-c2ccccc2)cc1,Activity,Plasmodium berghei [1],Active
same,IC50,Plasmodium falciparum [2],49.2 nM
same,Ratio IC50,[23],71
same,Activity,Erythrocyte [3],81.19%
same,Activity,Erythrocyte [4],56.11%
same,Activity,[5],Non-Toxic
same,Activity,[7],Non-Toxic
same,Activity,Erythrocyte [8],79%
same,Activity,PBMC [9],48.27%
same,Activity,Erythrocyte [10],106.28%
same,Activity,[11],Non-Toxic
same,Activity,Erythrocyte [12],99.8%
same,Activity,PBMC [13],-6.2%
same,IC50,PBMC [14],190 µM
same,Activity,Erythrocyte [15],41%
same,IC50,Erythrocyte [16],138 µM
same,IC50,Erythrocyte [17],3.49 µM
same,Activity,PBMC [19],-1.63%
same,Activity,Plasmodium berghei [20],97.7%
CCN(CC)CCCC(C)Nc1ccnc2cc(Cl)ccc12.O=P(O)(O)O.O=P(O)(O)O (stereo not given) [CHLOROQUINE PHOSPHATE],MST,Plasmodium berghei [21],12.22 days
same,Activity,Plasmodium berghei [20],100%
